# In the library only some 3.1% were active in any assay of this set; here they are far more common.
# IMP-1 inhibitor – blocks Pseudomonas aeruginosa IMP-1 metallo-beta-lactamase | purified IMP-1, nitrocefin hydrolysis, epi-absorbance fluorescence | inhibition, % at 5.6 µM | 290,000 compounds, 0.45% hits;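 active = inhibition above the mean plus 3 SD of all compounds in the same screening run, cut at about 4.5% in these data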;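 note: 0% = IMP-1 with DMSO and 100% = DMSO wells lacking enzyme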
#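 Test system: recombinant IMP-1 enzyme, purified / Medium: HEPES buffer pH 7.1 with ZnSO4 and Brij 35 / Doses: single dose, 5.6 µM / Times: 25 °C, 15 min preincubation, 25 min reaction / Detection: Epi-absorbance via hydrolysed-nitrocefin quenching of white-plate fluorescence, 480/530 nm, EDTA stop / Evaluation: percent inhibition from optical density relative to buffer-blank wells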
# VIM-2 inhibitor – inhibitors of Pseudomonas aeruginosa VIM-2 metallo-beta-lactamase | purified VIM-2, nitrocefin hydrolysis, epi-absorbance fluorescence | inhibition, % at 5.6 µM | 290,000 compounds, 0.89% hits | AID 1527;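 active = inhibition above the mean of all tested compounds plus 3 SD, cutoff set per screening run, cut at about 7.5% in these data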;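 note: red hydrolysis product quenches plate fluorescence so inhibitors raise well fluorescence; 0% = enzyme with DMSO and 100% = DMSO without enzyme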
# core dimer inh – blocks dimerization of HCV core protein. inhibition, % at 5 µM. AID 1899. TR-FRET GST/Flag-core106 dimerization, 1536-well. 300,000 compounds, 0.33% hits;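 active = inhibition above the mean of all tested compounds plus 3 SD, set per screening campaign, cut at about 45% in these data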
#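 Assay system: tagged HCV core106 pair (GST and Flag); medium: KF-containing HEPES buffer, pH 7.45, DTT, CHAPS, BSA; also added: Eu donor and XL665 acceptor anti-tag antibodies; dosing: 5 µM single dose; timing: compound-protein-antibody incubation 4 h at 22.5 °C; signal: TR-FRET 671 and 617 nm emission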
# PHOSPHO1 inh – PHOSPHO1 (human) inhibition; recombinant PHOSPHO1, absorbance phosphatase assay; 290,000 compounds, 1.1% hits; inhibition, % at 13.3 µM; Q8TCT1; in the data active = inhibition above about 60%
# Target sequence (Q8TCT1 whole entry, looked up): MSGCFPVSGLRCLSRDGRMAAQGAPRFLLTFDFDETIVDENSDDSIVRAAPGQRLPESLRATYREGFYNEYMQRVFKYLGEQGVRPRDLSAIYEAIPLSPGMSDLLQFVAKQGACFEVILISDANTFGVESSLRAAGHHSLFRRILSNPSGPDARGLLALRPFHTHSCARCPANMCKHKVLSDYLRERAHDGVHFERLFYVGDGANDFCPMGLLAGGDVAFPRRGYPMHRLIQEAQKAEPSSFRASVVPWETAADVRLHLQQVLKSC
# NS3 helicase inh – HCV NS3 helicase inhibition; 290,000 compounds, 0.56% hits; inhibition, % at 10.9 µM; NS3 helicase DNA unwinding, Cy5 molecular beacon fluorescence;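 active = inhibition above the mean of all tested compounds plus 3 SD, set per campaign, cut at about 35% in these data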;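 note: 0% = DMSO wells and 100% = thioflavine S control wells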
#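 System: HCV NS3 helicase fragment; control set: DMSO and thioflavine S; technique: Cy5 fluorescence at 0 and 60 min, beacon hairpin quenching; reagent: beacon DNA duplex substrate plus ATP; replicates: singlicate; schedule: 1 h reaction at 25 °C, ATP-initiated; medium: MOPS buffer pH 6.5 with MgCl2, DTT, Tween20, BSA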
# UBC9 SUMO inh – inhibitors of human SUMOylation (UBC9) | HTRF SUMOylation assay, SAE1/SAE2 + UBC9, in vitro | inhibition, % at 35 µM | 290,000 compounds, 0.36% hits | AID 2006; in the data active = inhibition above about 50%, passing the limit was not always enough
# Target sequence (P63279 whole entry, looked up): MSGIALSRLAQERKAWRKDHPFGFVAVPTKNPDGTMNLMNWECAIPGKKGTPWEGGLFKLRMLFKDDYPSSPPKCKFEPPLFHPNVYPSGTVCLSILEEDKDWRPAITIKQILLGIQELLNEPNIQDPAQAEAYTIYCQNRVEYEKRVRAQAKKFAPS
# NS3 hel confirm – HCV NS3 helicase inhibition, confirmation assay; shares compounds with NS3 helicase inh; NS3 helicase DNA unwinding, Cy5 molecular beacon fluorescence; inhibition, % at 10.9 µM; 1,600 compounds, 31% hits; AID 1943;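 active = inhibition above the mean of all tested compounds plus 3 SD, cutoff set per campaign, cut at about 36% in these data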
# FID counter trip – displaces DNA intercalator in HCV helicase counter-screen | shares compounds with NS3 helicase inh | DNA fluorescent intercalator displacement, fluorescence | inhibition, % at 7.9 µM | 1,600 compounds, 4% hits | AID 1945; in the data active = inhibition above about 37%;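 note: 0% = vehicle and 100% = reference compound; higher means more displacement of ethidium bromide from the DNA hairpin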
# DNA FID DR – displaces fluorescent intercalator from DNA, HCV helicase counter-screen; shares compounds with NS3 helicase inh; fluorescent intercalator displacement from DNA, fluorescence; IC50, µM; 120 tested, under 10 active; AID 2172; call rule not given here
# An asterisk follows results filed as active; ? = inconclusive; . = not tested or not shown.
SMILES,IMP-1 inhibitor,VIM-2 inhibitor,core dimer inh,PHOSPHO1 inh,NS3 helicase inh,UBC9 SUMO inh,NS3 hel confirm,FID counter trip,others
CN(C)c1ccc(/C=N/NC(=O)C(O)(c2ccccc2)c2ccccc2)o1,-2,-3,7,25,65*,-7,-31,-31,
O=C(COC(=O)c1ccccc1SCC(=O)NC1CCS(=O)(=O)C1)NC1CCS(=O)(=O)C1 (stereo unspecified),-3,0,-9,30,8,10,.,.,
COc1ccc(C(=O)Nc2ccc(NC(=O)CSc3nnc(-c4ccncc4)n3C)cc2)cc1,-4,-4,-8,16,36*,4,-3,-7,
Cc1ccc(-c2nc3c(c(=O)c4ccccc4n3C)c(=O)n2Cc2ccco2)cc1,1,4,21,27,38*,21,23,-6,
CCOC(=O)N1CCN(C(=O)CSC2=NS(=O)(=O)c3cc(F)ccc3N2)CC1,.,.,4,.,.,.,.,.,
O=C(CCl)Nc1nc(-c2ccco2)c(-c2ccco2)s1,-3,-4,9,9,61*,82*,63*,36,DNA FID DR=>79
C=CCN(C(=O)c1csnn1)C(C(=O)NC1CCCC1)c1ccc(F)cc1 (stereo unspecified),-1,-3,5,37,2,4,.,.,
O=C(CCCN1C(=O)c2cccc3cccc(c23)C1=O)NCc1cccs1,-5,-4,0,22,12,6,.,.,
COCc1ccc(CN2CCc3c([nH]c4ccccc34)C2CC(C)C)o1 (stereo unspecified),0,0,3,20,-2,8,.,.,
Oc1ccc(N=Nc2cccc(C(F)(F)F)c2)cc1C=Nc1ccc(N2CCOCC2)cc1,-6,-3,-3,-1,45*,17,1,39*,
CC(CC(=O)NC1CCCCC1)S(=O)(=O)c1ccc2c(c1)NC(=O)CO2 (stereo unspecified),-4,-2,-10,26,38*,21,-20,-2,
CC(CCc1ccco1)NC(=O)CCc1nnc2ccc(NCc3ccccc3Cl)nn12 (stereo unspecified),-2,-3,17,17,61*,4,4,-2,
CC(=O)c1cc2c(=O)c3ccccc3oc2nc1C,-1,-2,-1,.,0,.,.,.,
CC1=CC(C)C(C(=O)O)C(C(=O)Nc2cccnc2)C1 (stereo unspecified),0,-2,-4,24,-6,6,.,.,
CCOC(=O)c1cnc2c(C)cc(C)cc2c1NCCCN1CCOCC1,0,9.6*,.,15,41*,-1,0,77*,
Cc1c(N=Cc2cccs2)c(=O)n(-c2ccccc2)n1C,-2,-3,0,9,1,-5,.,.,
O=C(O)C1CCCN1c1ncccc1[N+](=O)[O-] (stereo unspecified),-4,0,-1,16,12,-12,.,.,
CCCOC1CCCN(Cc2nc(-c3ccc(C(=O)OC)cc3)no2)C1 (stereo unspecified),-5,-2,0,3,4,0,.,.,
Cc1ccc(-c2csc3ncnc(NS(=O)(=O)c4ccc(Cl)cc4)c23)cc1,-3,-2,13,14,50*,6,44*,-25,
Cc1ccc(NC(=O)CCS(=O)(=O)c2cccc3nonc23)cc1Cl,1,0,-13,40,42*,-10,-11,3,
COc1ccc(-n2cccc2/C=C2\C(=N)N3N=C(c4ccco4)SC3=NC2=O)cc1,-1,-1,48*,-86,42*,88*,71*,-14,DNA FID DR=>79
O=C(N/N=C/c1ccc([N+](=O)[O-])o1)c1ccc2c(c1)OCO2,-5,-4,.,-4,40*,6,-12,6,
O=C(Nc1ccc(F)cc1)N1CCN(c2ccc3nnc(-c4ccc(F)cc4)n3n2)CC1,-2,3,3,35,10,18,.,.,
Cc1nnc(Cn2cnc3c2c(=O)n(C)c(=O)n3C)o1,0,1,8,39,39*,13,-9,4,
S=C(Nc1ccc(N2CCOCC2)cc1)Nc1ccc2nc(-c3ccco3)c(-c3ccco3)nc2c1,4,1,83*,92*,55*,?,18,-4,
SMILES,IMP-1 inhibitor,VIM-2 inhibitor,core dimer inh,PHOSPHO1 inh,NS3 helicase inh,UBC9 SUMO inh,NS3 hel confirm,FID counter trip,others
Cc1ccc(C(=O)O)cc1-c1ccc(/C=C2\SC(=O)N(CC(=O)Nc3ccccc3)C2=O)o1,1,1,12,-81,38*,85*,78*,2,DNA FID DR=>79
COc1ccc(-c2cnc(SCC(=O)Nc3nc(C(C)(C)C)cs3)n2Cc2ccco2)cc1,-3,-3,32,-16,52*,8,-6,-27,
CC(=O)c1ccccc1NC(=O)CN1C(=O)CS/C1=C\c1nc(-c2ccc(C)cc2)cs1,-2,-2,31,-134,37*,5,-3,-16,
c1ccc(-n2ncc3cccnc32)cc1,-3,0,-1,-1,-5,20,.,.,
CCn1nc(C)c(CNC(=O)c2cc(COc3ccccc3SC)on2)c1C,-3,-2,0,23,-3,5,.,.,
CCOC(=O)c1ccc(N(C(=O)CNC(=O)c2ccco2)C(C(=O)NCC2CCCO2)c2ccc(OC)c(OC)c2)cc1 (stereo unspecified),-2,1,8,36,51*,-3,-10,-53,
COc1ccc(-c2nnc(SCC(=O)NCc3cccs3)n2C)cc1,-3,-3,2,14,-8,3,.,.,
CCOC(=O)CC/C(C)=N\N=C1\SC(CC(=O)O)C(=O)N1c1ccccc1 (stereo unspecified),-3,-2,-7,18,16,20,.,.,
Cc1ccc(F)cc1NC(=O)N1c2ccccc2NC(=O)CC1C (stereo unspecified),-4,-4,-11,3,4,4,.,.,
Cc1cc(F)ccc1S(=O)(=O)Nc1ncnc2sc3c(c12)CCC3,-6,-3,5,-13,39*,6,14,-12,
COc1ccc(-n2c(SCC(=O)Nc3ccc(C(=O)O)cc3)nnc2-c2cccs2)cc1,-5,0,5,14,64*,6,-5,-24,
CCOC(=O)CC(=O)CSc1nc2c(c(-c3cccs3)c1C#N)CCC2,-2,-1,12,4,41*,23,4,-3,
CCOC(=O)NC1(NC2CCCCC2)Oc2ccccc2O1,1,1,-6,35,38*,-6,-14,-4,
